In series [1] the target is AURORA-A/CEREBLON(TBD) complex (Homo sapiens, UniProt O14965+Q96SW2). Description: Isothermal titration calorimetry, ternary complex. It counts as binding.
For series [2], the target named is T1, AURORA-A (Homo sapiens, UniProt O14965).
T1 sequence (O14965 1-403): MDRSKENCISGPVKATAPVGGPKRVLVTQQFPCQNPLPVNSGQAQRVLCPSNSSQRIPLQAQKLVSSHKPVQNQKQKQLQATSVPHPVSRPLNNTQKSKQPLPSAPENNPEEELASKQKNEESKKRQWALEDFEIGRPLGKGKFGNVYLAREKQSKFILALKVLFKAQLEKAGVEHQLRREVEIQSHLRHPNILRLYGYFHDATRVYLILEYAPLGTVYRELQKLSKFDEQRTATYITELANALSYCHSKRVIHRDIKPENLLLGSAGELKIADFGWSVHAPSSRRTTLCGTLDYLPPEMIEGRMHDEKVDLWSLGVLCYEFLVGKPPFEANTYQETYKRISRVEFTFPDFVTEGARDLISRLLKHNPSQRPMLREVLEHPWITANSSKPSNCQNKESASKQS
Description: Quantitative SILAC mass spectrometry: AURORA-A level in MV4-11 cells. It counts as cell-based. The following applies: 0.1 µM, 6 hours.

The target of another series is AURORA-B^E162T (Homo sapiens, UniProt Q96GD4, E161T). Description: Immunoblot of HA-tagged AURORA-B swap mutant in MV4-11 cells. It counts as cell-based. Particulars: 6 hours.
Series [3] concerns the target T1, AURORA-A. Description: Immunoblot of AURORA-A in compound-treated MV4-11 cells. It counts as cell-based. Particulars: 6 hours.
Series [4] in a line: alamarBlue cell viability assay, MV4-11 cells. It counts as cell-based. The following applies: human. In a few lines:
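MV4-11 cells (6 x10^3 per well) were exposed for various times, with compound refreshed every 24 h. Viability was read with alamarBlue HS reagent as fluorescence (excitation 550 nm, emission 600 nm).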

The next series has as its target T2, AURORA-A^T217D (Homo sapiens, UniProt O14965, T217D).
T2 sequence (O14965 1-403 T217D): T1 sequence (O14965 1-403) with T217D
Description: Immunoblot of HA-tagged AURORA-A^T217D in IMR5 cells. It counts as cell-based. The following applies: 24 hours. Put shortly: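 IMR5 cells expressing HA-tagged AURORA-A T217D or wild-type AURORA-A were exposed to graded concentrations for 24 h. RIPA lysates (20 min, 4 °C) were cleared and BCA-quantified. Equal protein was resolved by Bis-Tris PAGE and transferred to PVDF. Membranes were blocked 1 h in 5% milk/TBS-T and probed for HA-tagged AURORA-A overnight at 4 °C.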

The test system of a further series is AURORA-A mRNA. Description: Quantitative real-time PCR of AURORA-A mRNA in MV4-11 cells. It counts as cell-based, human. The following applies: 0.1 µM. Put shortly: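 MV4-11 cells were exposed for 6 h, and RNA and protein were isolated in parallel. AURORA-A mRNA was measured by RT-qPCR and normalised to DMSO-treated control cells; bars are means of technical replicates.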

The target in the next series is T3, AURORA-A^P191W (Homo sapiens, UniProt O14965, P191W).
T3 sequence (O14965 1-403 P191W): T1 sequence (O14965 1-403) with P191W
Description: HiBiT assay of AURORA-A^P191W in MV4-11 cells. It counts as cell-based. Particulars: 6 hours. Put shortly: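 HiBiT-tagged wild-type or mutant AURORA-A was expressed stably in MV4-11 cells (infected twice, 24 h apart, selected 72 h after infection). Cells were exposed to serial dilutions of the test compound for 6 h and lysed with lytic detection reagent containing the LgBiT fragment. Luminescence was then read. DC50 and DCmax were derived from the concentration–response data.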

Series [5] addresses CEREBLON thalidomide-binding domain (TBD) (Homo sapiens, UniProt Q96SW2). Description: Isothermal titration calorimetry, CEREBLON-TBD into JB170.
A further series has as its system MV4-11 cells. Description: Annexin/PI flow cytometry, MV4-11 cells. It counts as cell-based, human. Particulars: 0.5 µM, 72 hours. In a few lines: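 MV4-11 cells were collected together with their culture medium, washed in ice-cold PBS and stained with Annexin V/Pacific Blue in HEPES/NaCl/CaCl2 binding buffer for 15 min at room temperature in the dark. Propidium iodide in buffer was added before flow cytometry. Early (annexin+, PI−) and late (annexin+, PI+) apoptotic cells were counted over 50,000 events.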

In series [6] the target is AURORA-B^R160L,E162T,K165R (Homo sapiens, UniProt Q96GD4, E161T/K164R/R159L). Description: Immunoblot of HA-tagged AURORA-B swap mutant x3 in MV4-11 cells. The following applies: 6 hours. It counts as cell-based.

Positions count from the first letter of the chain named.

AURORA-B^R160L,E162T,K165R, sequence (Q96GD4 1-345 isoform Q96GD4-5 R160L/E162T/K165R): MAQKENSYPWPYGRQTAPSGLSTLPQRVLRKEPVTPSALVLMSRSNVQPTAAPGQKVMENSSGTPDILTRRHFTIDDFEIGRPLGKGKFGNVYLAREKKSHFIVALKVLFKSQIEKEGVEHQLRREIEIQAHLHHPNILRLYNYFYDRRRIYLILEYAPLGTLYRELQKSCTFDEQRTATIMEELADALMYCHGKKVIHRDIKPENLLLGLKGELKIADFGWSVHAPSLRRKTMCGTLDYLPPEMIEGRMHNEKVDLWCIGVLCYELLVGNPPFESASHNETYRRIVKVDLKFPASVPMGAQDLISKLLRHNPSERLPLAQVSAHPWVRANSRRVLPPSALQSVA
AURORA-A/CEREBLON(TBD) complex, sequence (Q96SW2 320-428, one chain of several): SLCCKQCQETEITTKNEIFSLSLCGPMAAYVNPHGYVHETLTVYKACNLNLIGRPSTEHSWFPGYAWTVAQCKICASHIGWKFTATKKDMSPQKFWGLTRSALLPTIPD
CEREBLON thalidomide-binding domain (TBD), sequence (Q96SW2 320-428): as the sequence (Q96SW2 320-428, one chain of several) above
AURORA-B^E162T, sequence (Q96GD4 1-345 isoform Q96GD4-5 E162T): as the sequence (Q96GD4 1-345 isoform Q96GD4-5 R160L/E162T/K165R) above, with L160R, R165K counted along it

As to `COc1cc(Nc2ncc3c(n2)-c2ccc(Cl)cc2C(c2c(F)cccc2OC)=NC3)ccc1C(=O)NCCOCCOCCNC(=O)COc1cccc2c1C(=O)N(C1CCC(=O)NC1=O)C2=O` (stereo not shown) [JB170], the results for the Kd in [1] and in series [5] were 183 nM and 6.88 µM, respectively. Further, the “decrease of AURORA-A levels compared to alisertib-treated cells” value on AURORA-A [2] was 73%. Further, the “decrease of AURORA-A levels compared to untreated cells” value at AURORA-A [2] is 57%. In addition, the “JB170-mediated degradation of AURORA-B^E162T with respect to AURORA-A” value on AURORA-B^E162T is “strongly attenuated”. The “reduction of AURORA-A levels (in words)” value on AURORA-A [3] (10 nM) is recorded as “reduced AURORA-A levels modestly”; at AURORA-A [3] (100 nM and 1 µM), “substantial degradation”. The “degrader activity on co-incubation with alisertib or thalidomide” value on AURORA-A [3] is “abolished its degrader activity”. In addition, the “depletion of AURORA-A under proteasomal inhibition by MG132” value on AURORA-A [3] (MG132 10 µM) was “completely blocked”. The “depletion of AURORA-A under inhibition of cullin neddylation by MLN4924” value on AURORA-A [3] (MLN4924 3 µM) is reported as “completely blocked”. Also, the viability at 72 h, 1 µM in [4] is 32%. The “JB170-mediated depletion of AURORA-A^T217D” value on AURORA-A^T217D was “largely abrogated”. In the series with AURORA-A mRNA, the “AURORA-A mRNA levels” value is “not reduced”. Besides, the “JB170-mediated depletion of AURORA-A^P191W” value on AURORA-A^P191W is reported as “abolished JB170-mediated depletion”. The annexin-positive cells in the series on MV4-11 cells came out at 56%. Further, in series [6], the “JB170-mediated degradation of AURORA-B^R160L,E162T,K165R with respect to AURORA-A” value is on record as “strongly attenuated”.

(Values after PMC7610535 (Nature chemical biology, 2020).)
